# From ChEMBL document CHEMBL5058577, “EUbOPEN Chemogenomics Library 2 (Multiplex)” (2022)
# System: U2OS
# Assay: Multiplex assay against U2OS
# Type: toxicity, cell-based
# Settings: human
# Outline: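 Live cells were stained at seeding with Hoechst33342, BioTracker Green Microtubule Cytoskeleton Dye, MitoTracker Red and Annexin V Alexa Fluor 680. Following compound addition, they were imaged on a CQ1 microscope at 37°C and 5% CO2 and gated by CellPathfinder machine learning into Hoechst high-intensity objects or normal cells, with normal cells split into healthy, pyknosed or fragmented nuclei and pyknosed cells into mitotic or apoptotic. Tubulin, mitochondrial-mass and membrane-permeability phenotypes are per cents of healthy-nucleus cells.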
# [1] = 12 h, 1 µM, compound concentration 1 uM, replicate 1
# [2] = 12 h, 1 µM, compound concentration 1 uM, replicate 2
# [3] = 12 h, 10 µM, compound concentration 10 uM, replicate 1
# [4] = 12 h, 10 µM, compound concentration 10 uM, replicate 2
# [5] = 24 h, 1 µM, compound concentration 1 uM, replicate 1
# [6] = 24 h, 1 µM, compound concentration 1 uM, replicate 2
# [7] = 24 h, 10 µM, compound concentration 10 uM, replicate 1
# [8] = 24 h, 10 µM, compound concentration 10 uM, replicate 2
# [9] = 48 h, 1 µM, compound concentration 1 uM, replicate 1
# [10] = 48 h, 1 µM, compound concentration 1 uM, replicate 2
# [11] = 48 h, 10 µM, compound concentration 10 uM, replicate 1
# [12] = 48 h, 10 µM, compound concentration 10 uM, replicate 2
smiles,measurement,setting,value
Cc1ccc(-c2ccc(F)cc2COc2ccc(CCC(=O)O)cc2)cc1,Population Apoptotic (%),[1],75%
same,Population Fragmented Nuclei (%),[1],22%
same,Population Healthy Nuclei (%),[1],71%
same,Population Mitotic Cells (%),[1],25%
same,Population Normal (%),[1],97%
same,Population Pyknosed Nuclei (%),[1],5%
same,Total Cell Count,[1],277
same,Population Apoptotic (%),[2],100%
same,Population Fragmented Nuclei (%),[2],17%
same,Population Healthy Nuclei (%),[2],74%
same,Population Mitotic Cells (%),[2],0%
same,Population Pyknosed Nuclei (%),[2],8%
same,Total Cell Count,[2],135
same,Population Apoptotic (%),[3],75%
same,Population Fragmented Nuclei (%),[3],31%
same,Population Healthy Nuclei (%),[3],61%
same,Population Mitotic Cells (%),[3],25%
same,Population Normal (%),[3],98%
same,Population Pyknosed Nuclei (%),[3],6%
same,Total Cell Count,[3],238
same,Population Apoptotic (%),[4],83%
same,Population Fragmented Nuclei (%),[4],14%
same,Population Healthy Nuclei (%),[4],75%
same,Population Mitotic Cells (%),[4],16%
same,Population Normal (%),[4],97%
same,Population Pyknosed Nuclei (%),[4],10%
same,Total Cell Count,[4],123
same,Population Apoptotic (%),[5],90%
same,Population Fragmented Nuclei (%),[5],21%
same,Population Healthy Nuclei (%),[5],69%
same,Population Mitotic Cells (%),[5],10%
same,Population Normal (%),[5],97%
same,Population Pyknosed Nuclei (%),[5],9%
same,Total Cell Count,[5],340
same,Population Apoptotic (%),[6],100%
same,Population Fragmented Nuclei (%),[6],20%
same,Population Healthy Nuclei (%),[6],70%
same,Population Mitotic Cells (%),[6],0%
same,Population Normal (%),[6],98%
same,Population Pyknosed Nuclei (%),[6],8%
same,Total Cell Count,[6],175
same,Population Apoptotic (%),[7],94%
same,Population Fragmented Nuclei (%),[7],26%
same,Population Healthy Nuclei (%),[7],67%
same,Population Mitotic Cells (%),[7],5%
same,Population Normal (%),[7],98%
same,Population Pyknosed Nuclei (%),[7],5%
same,Total Cell Count,[7],295
same,Population Apoptotic (%),[8],93%
same,Population Fragmented Nuclei (%),[8],22%
same,Population Mitotic Cells (%),[8],6%
same,Population Normal (%),[8],97%
same,Population Pyknosed Nuclei (%),[8],9%
same,Total Cell Count,[8],160
same,Population Apoptotic (%),[9],89%
same,Population Fragmented Nuclei (%),[9],17%
same,Population Healthy Nuclei (%),[9],74%
same,Population Mitotic Cells (%),[9],10%
same,Population Normal (%),[9],97%
same,Population Pyknosed Nuclei (%),[9],8%
same,Total Cell Count,[9],487
same,Population Apoptotic (%),[10],95%
same,Population Fragmented Nuclei (%),[10],15%
same,Population Healthy Nuclei (%),[10],75%
same,Population Mitotic Cells (%),[10],5%
same,Total Cell Count,[10],242
same,Population Apoptotic (%),[11],87%
same,Population Fragmented Nuclei (%),[11],21%
same,Population Healthy Nuclei (%),[11],70%
same,Population Mitotic Cells (%),[11],12%
same,Population Normal (%),[11],97%
same,Population Pyknosed Nuclei (%),[11],7%
same,Total Cell Count,[11],421
same,Population Apoptotic (%),[12],88%
same,Population Fragmented Nuclei (%),[12],16%
same,Population Healthy Nuclei (%),[12],72%
same,Population Mitotic Cells (%),[12],11%
same,Population Normal (%),[12],98%
same,Total Cell Count,[12],236
